PGC1a acetyl up = raises PGC1a acetylation signal in U2OS cells; 350,000 tested, 0.21% active; activation, % at 15.6 µM; U2OS PGC1a acetylation AlphaScreen, overnight;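 active means every replicate reaching activation of at least 50%, whatever the mean replicate activation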;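 further: hits raise the AlphaScreen acetylation signal above neutral controls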
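Incubation: overnight compound treatment, 37 °C. System: U2OS cells transduced with flag-tagged PGC1a and GCN5 acetyltransferase. Detection: AlphaScreen lysate read. Compound: single-point compound dosing.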
* = called active by the depositor. These entries were drawn from the full list.

SMILES | PGC1a acetyl up
O=C(NC1CCCC1)C(c1ccncc1)N(Cc1ccccc1F)C(=O)c1csnn1 (stereo unspecified) | -46.6
COc1cccc(C(=O)Nn2cnnc2)c1OC | -74.9
O=C(COC(=O)c1ccccc1C(=O)c1ccc(Cl)c([N+](=O)[O-])c1)NC1CCCCCC1 | 160.2*
Nc1nccc(-c2ccc(-n3cnc4ccccc43)cc2)n1 | -43.8
CC(=O)c1ccc(N2CCN(c3ccc(S(=O)(=O)NCCCN(C)C)cc3[N+](=O)[O-])CC2)cc1 | 95.2*
C[C@@H]1CN([C@@H](C)CO)C(=O)c2cc(/C=C/c3ccccc3)cnc2O[C@@H]1CN(C)Cc1cccnc1 | -46.3
CN(c1ccccc1)S(=O)(=O)c1ccc(Cl)nc1 | -44.1
Cc1c(NC(=O)c2ccccc2NS(=O)(=O)c2ccc(Br)cc2)c(=O)n(-c2ccccc2)n1C | -42.1
CC(=O)Nc1ccc(NC(=O)CN(c2cccc([N+](=O)[O-])c2)S(C)(=O)=O)cc1 | 455.0*
OC[C@@H]1CN(Cc2ccccc2)C[C@H](n2cnc3c(NCc4ccc(F)cc4)ncnc32)O1 | -43.8
NS(=O)(=O)c1ccc(-c2ccc(/C=C3\C(=O)Nc4cc(Cl)ccc43)o2)cc1 | -48.6
CCC(=O)N1C[C@H](C)[C@@H](OC)CN(C)C(=O)c2cc(NC(=O)Nc3cccc(F)c3)ccc2OC[C@H]1C | -55.0
Brc1ccc(N/N=C(/N=Nc2nn[nH]n2)c2ccccc2)cc1 | -97.0
O=C(CNC(=O)C1CCCCC1)OCC(=O)c1ccc(Cl)s1 | -45.2
CC(C)CCC1=NN(C(=O)c2ccco2)C(O)(C(F)(F)F)C1 (stereo unspecified) | -44.1
O=C(NCc1ccco1)c1ccc(Cn2c(=O)c3ccccc3n(Cc3ccc(Cl)cc3)c2=O)cc1 | 87.8*
CCN(CC)c1cc(Cl)nc(N)n1 | -43.2
O=C(Cc1ccc([N+](=O)[O-])cc1)N/N=C/c1ccc([N+](=O)[O-])o1 | 301.7*
CC(=O)N(C)C[C@H]1Oc2ncc(C#CCc3ccccc3)cc2C(=O)N([C@@H](C)CO)C[C@H]1C | -52.0
CCOc1ccc(C(C)=O)cc1N1C(=O)C2C3C=CC(C3=C(C)C)C2C1=O (stereo unspecified) | -43.5
Cc1cc(C)c2c(=O)[nH]n(C3CCCCCC3)c2n1 | -87.9
CCOc1ccc2nc(NCCCNC(=O)c3cc(OC)c(OC)c(OC)c3)c(C#N)cc2c1 | -41.8
C=CCn1c(SCC(=O)NC(=O)NCc2ccco2)nc2sc(CC)cc2c1=O | 56.6*
CCCOc1ccc2ccccc2c1/C=C1\SC(=O)NC1=O | -75.8
CN(C)CCCN(C(=O)c1cc2cc([N+](=O)[O-])ccc2s1)c1nc2cc3c(cc2s1)OCCO3 | -53.6
SMILES | PGC1a acetyl up
COC(=O)Nc1ccc(S(=O)(=O)N(CCO)CC(F)(F)C(F)F)cc1 | 62.0*
Nc1cc2nsnc2cc1Br | -60.5
O=C(NCc1cccc(Cl)c1)c1ccc(-n2ccnc2)c2ccoc12 | 51.6*
Cc1c(C(=O)N2CCN(c3ccccn3)CC2)sc2ncnc(N3CCN(c4ccccc4)CC3)c12 | -40.3
O=C(CCC1CCN(Cc2ccccc2Cl)CC1)NC1CC1 | -94.6
CC1CC1C(=O)OCC(=O)NCc1ccc(Cl)cc1 (stereo unspecified) | 55.5*
CCCCCCC[C@@H](C/C=C/CCC(=O)O)OC | -45.2
COc1ccc(-c2nc(C#N)c(NCc3ccco3)o2)cc1 | -51.8
COc1cccc(/C=N/NC(=O)c2ccc(-n3cnnn3)cc2)c1 | 83.5*
CCOC(=O)C1CCN(Cc2ccc(O)c3ncccc23)CC1 | 61.4*
COc1ccc(C(=O)/C(=C\c2ccco2)N2C=CC=CC2=C(C#N)C#N)cc1 | -71.3
Oc1ccc(/C=N/Nc2nc(-c3ccc(Cl)cc3)cc(C(F)(F)F)n2)cc1 | -64.1
CCCOC(=O)c1ccc(-n2nnnc2SCC(=O)N2CCCCC2)cc1 | -49.0
Cc1cccc(S(=O)(=O)N2C[C@@H]3N[C@H](C2)C3c2ccc(-c3ccccc3C)cc2)c1 (stereo partly specified) | 166.1*
CCCSc1nnc(Sc2nnnn2-c2ccccc2)s1 | 84.4*
COc1ccc(-c2nc3ccccc3c(=O)o2)cc1OC | -49.2
COc1ccc(-n2c(C)c([N+](=O)[O-])c3ccc(O)c(CN(C)C)c32)cc1 | -37.3
Cc1ccccc1-n1nnnc1Sc1nnnn1-c1ccccc1 | -46.4
COc1ccc(C(CC(=O)Nc2ccccn2)N2Cc3ccccc3C2=O)cc1 (stereo unspecified) | -75.6
COc1cc(CC(=O)OC2CCOC2=O)cc(OC)c1OC (stereo unspecified) | 57.3*
CN(C)C(=O)C[C@@H]1C=C[C@@H](NS(=O)(=O)c2ccccc2)[C@@H](CO)O1 | -53.6
O=C(CCN1CCc2ccccc2C(c2ccccc2)C1)c1ccc2c(c1)OCCO2 (stereo unspecified) | 68.8*
COc1ccc(C(=O)OCC(=O)NCc2ccc3c(c2)OCO3)cc1[N+](=O)[O-] | -45.6
N/C(=N\OC(=O)CCCOc1ccccc1)c1ccc([N+](=O)[O-])cc1 | -90.1

Screening data from PubChem BioAssay.
